Consider three compounds from ChEMBL document CHEMBL1148955, “Chemical constituents from the Colombian medicinal plant Maytenus laevis” (2004).

The subject of experiment [1] is PBMC. The experiment is described as follows: Induction of TNFalpha production in human PBMC at 1 ug/ml after 48 hrs by ELISA. The class given is functional. The gist of the method: (§1)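 PBMCs were isolated from heparinized venous blood by Ficoll-Hypaque density gradient centrifugation. Cells were cultured at 1 × 10^6/mL in RPMI 1640 with 10% fetal calf serum, with or without compound at 1 or 10 µg/mL, for 48 h at 37 °C. Cytokines in the culture supernatants were measured by commercial ELISA kits.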
(In general: ELISA stands for enzyme-linked immunosorbent assay.)

Experiment [2] concerns PBMC. The experiment is described as follows: Induction of IL6 production in human PBMC at 1 ug/ml after 48 hrs by ELISA. The class given is functional. The essentials: as §1
Experiment [3] concerns PBMC. In words: Induction of IFN-gamma production in human PBMC at 10 ug/ml after 48 hrs by ELISA. In kind it is functional, cell-based. The gist of the method:
as §1

Experiment [4] relates to PBMC. The experiment is described as follows: Induction of IFN-gamma production in human PBMC at 1 ug/ml after 48 hrs by ELISA. In kind it is functional, cell-based. The essentials:
as §1

The subject of experiment [5] is PBMC. In words: Induction of IL10 production in human PBMC at 1 ug/ml after 48 hrs by ELISA. The class given is functional, cell-based. The essentials:
as §1

Experiment [6] concerns PBMC. In words: Induction of IL6 production in human PBMC at 10 ug/ml after 48 hrs by ELISA. The class given is functional. The essentials:
as §1

In experiment [7] the test system is PBMC. In words: Induction of TNFalpha production in human PBMC at 10 ug/ml after 48 hrs by ELISA. The class given is functional. The essentials: as §1
Experiment [8] deals with PBMC. The experiment is described as follows: Induction of IL12 production in human PBMC at 1 ug/ml after 48 hrs by ELISA. In kind it is functional. The gist of the method: as §1
The test system of experiment [9] is PBMC. In words: Induction of IL4 production in human PBMC at 10 ug/ml after 48 hrs by ELISA. The class given is functional, cell-based. The essentials:
as §1

For experiment [10], the system named is PBMC. In words: Induction of IL4 production in human PBMC at 1 ug/ml after 48 hrs by ELISA. In kind it is functional, cell-based. The essentials:
as §1

Experiment [11] has as its system PBMC. In words: Induction of IL10 production in human PBMC at 10 ug/ml after 48 hrs by ELISA. The class given is functional, cell-based. The essentials:
as §1

Experiment [12] relates to PBMC. In words: Induction of IL12 production in human PBMC at 10 ug/ml after 48 hrs by ELISA. In kind it is functional. The gist of the method: as §1

Activity calls are given as the source filed them. The rule behind the calls is not given here. A value given as a limit tells only on which side of the number the result lay.

Regarding `CC(=O)OC[C@]12[C@H](OC(C)=O)[C@H](OC(C)=O)[C@@H]3[C@@H](OC(=O)c4ccccc4)[C@@]14O[C@@]3(C)COC(=O)c1cccnc1C(C)C(C)C(=O)O[C@@H]([C@H](OC(C)=O)[C@@H]2OC(=O)c1ccccc1)[C@]4(C)O` (stereo partly specified), the Activity is 26.7 pg/mL with PBMC [1]; 463 pg/mL in the experiment on PBMC [2]; 260.8 pg/mL in the experiment on PBMC [6]; below 7.8 pg/mL in the experiment on PBMC [7]; 17.3 pg/mL with PBMC [8]; below 7.8 pg/mL with PBMC [12]. The result in the experiment on PBMC [3], with PBMC [4], in the experiment on PBMC [5], with PBMC [9], with PBMC [10] and in the experiment on PBMC [11] was inactive.
`COc1c(O)cc([C@H]2Oc3cc(O)cc(O)c3C(=O)[C@H]2O)cc1O`: the Activity in the experiment with PBMC [1] was below 7.8 pg/mL; in the experiment on PBMC [2], 279.4 pg/mL; in the experiment with PBMC [6] it was 470.4 pg/mL; with PBMC [7], below 7.8 pg/mL; with PBMC [8], below 7.8 pg/mL; with PBMC [12], below 7.8 pg/mL. The outcome in the experiment with PBMC [3], in the experiment with PBMC [4], in the experiment on PBMC [5], with PBMC [9], in the experiment with PBMC [10] and in the experiment with PBMC [11] was inactive.
For the compound `CC(=O)OC[C@]12[C@H](OC(C)=O)[C@H](OC(C)=O)[C@@H]3[C@@H](OC(C)=O)[C@@]14O[C@@]3(C)COC(=O)c1cccnc1C(C)C(C)C(=O)O[C@@H]([C@H](OC(C)=O)[C@@H]2OC(=O)c1ccccc1)[C@]4(C)O` (stereo partly specified) [MAYTEINE], the Activity came to 22 pg/mL in the experiment with PBMC [1]; 1245.2 pg/mL with PBMC [2]; 1576.2 pg/mL in the experiment on PBMC [6]; 24.6 pg/mL in the experiment on PBMC [7]; 14.3 pg/mL in the experiment on PBMC [8]; 14.7 pg/mL with PBMC [12]. Further, the outcome in the experiment with PBMC [3], in the experiment with PBMC [4], in the experiment with PBMC [5], with PBMC [9], in the experiment on PBMC [10] and in the experiment with PBMC [11] was inactive.
